The test system of series [1] is Mus musculus. The series is described as follows: Toxicity in mouse implanted with S180 cells at 50 mg/kg, ip after 2 days. In kind it is organism-based, CCRF S-180. More on the design: dose 50 mg/kg, route intraperitoneal. As to conditions: in vivo, 48 h. An outline of the steps:
(§1)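 Mouse S180 sarcoma transplant model; drug given i.p. daily, with an NS-treated control group (n = 20) and 10 mice per treated group. At the end, animals were euthanized and tumors excised and weighed. Inhibition rate is relative to the control. Body weight and surviving mouse numbers were recorded at the start and end. Significance was set at p < 0.01.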

Series [2] relates to Mus musculus. The series is described as follows: Effect on body weight in mouse implanted with S180 cells at 50 mg/kg, ip after 2 days. In kind it is functional, CCRF S-180. As to conditions: route intraperitoneal. An outline of the steps:
as §1

A further series concerns CCRF S-180. Put plainly: Antitumor activity in mouse implanted with S180 cells at 50 mg/kg, ip after 2 days. The class given is functional. The following applies: CCRF S-180, ip, 48 h, route intraperitoneal. An outline of the steps:
as §1

The text below walks through data of ChEMBL document CHEMBL1146343, “Synthesis and activity of Combretastatin A-4 analogues: 1,2,3-thiadiazoles as potent antitumor agents” (Bioorg Med Chem Lett, 2007).

Usually inhibition in vivo stands for the change of the read-out against control, counted positive when it falls. Low values mean a response near the control, high ones a response far below the control.

With `O=c1[nH]cc(F)c(=O)[nH]1` [FLUOROURACIL], the Activity entry with Mus musculus [1] was “Non-toxic”; with Mus musculus [2] it was 23 g. In addition, 50 mg/kg produced 80.4% inhibition in vivo in the series on CCRF S-180.
